sEH inhibitor = soluble epoxide hydrolase inhibitors, primary screen, biochemical, human sEH. Bifunctional epoxide hydrolase 2 (Homo sapiens), P34913. 91,000 tested, 0.34% active. inhibition, % at 2 µM. recombinant human sEH enzymatic activity assay; in the data active = inhibition above about 80%
Target sequence (P34913 whole entry, looked up): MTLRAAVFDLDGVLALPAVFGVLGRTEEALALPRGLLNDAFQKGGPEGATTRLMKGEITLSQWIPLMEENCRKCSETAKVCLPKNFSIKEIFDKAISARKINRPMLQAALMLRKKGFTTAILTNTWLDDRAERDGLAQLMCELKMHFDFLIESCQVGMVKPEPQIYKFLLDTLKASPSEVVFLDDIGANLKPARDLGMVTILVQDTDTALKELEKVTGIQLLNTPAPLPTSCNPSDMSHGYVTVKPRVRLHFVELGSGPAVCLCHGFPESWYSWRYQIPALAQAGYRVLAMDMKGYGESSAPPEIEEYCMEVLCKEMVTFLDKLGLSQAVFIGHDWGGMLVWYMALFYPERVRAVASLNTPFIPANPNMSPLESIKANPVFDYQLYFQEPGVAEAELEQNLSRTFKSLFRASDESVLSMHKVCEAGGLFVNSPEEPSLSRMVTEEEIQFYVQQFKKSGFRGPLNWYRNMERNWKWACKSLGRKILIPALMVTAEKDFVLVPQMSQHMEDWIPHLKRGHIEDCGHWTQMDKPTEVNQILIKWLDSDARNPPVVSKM
sdo1 growth = growth rescue of sdo1-depleted yeast, primary screen, S. cerevisiae, bone marrow failure model. S. cerevisiae sdo1-depleted JHY4D growth rescue, OD600 30 h; stronger effect = higher value; pdr5 snq2 efflux-pump mutant strain. z-score at 10 µM. 140,000 tested, 0.21% active. AID 817, 2007;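 active = z-score above 3 at both the 24 hr and the 30 hr optical density reads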
Measles CPE = compounds protecting cells from measles virus cytopathic effect, primary screen, measles RdRp inhibitor project, single point, MLSMR library, absorbance; protection (pct of control), % at 4 µM; 140,000 tested, 1.5% active; AID 841, 2007; Measles virus-infected cells, CPE protection; in the data active = protection mostly above about 24%, no sharp cut-off; inactive = mostly below about 26%
sEH activator = soluble epoxide hydrolase activators, primary screen, biochemical, human sEH; Bifunctional epoxide hydrolase 2 (Homo sapiens), P34913; purified human sEH enzymatic activity, activator screen; activation, % at 2 µM; 91,000 tested, 0.04% active; AID 717, 2007; in the data active = activation above about 37%
Yeast growth inh = growth inhibitors of yeast BB579 in restrictive medium, primary screen, yeast lifespan-shortening project, S. cerevisiae | OD615, 48 h | inhibition, % at 10 µM | 140,000 tested, 0.51% active | AID 804, 2007;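 active = inhibition above a set limit, 3 SD over the mean compound inhibition, cut at about 44% in these data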
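Material: Saccharomyces cerevisiae DeaD strain BB579, replicative lifespan model yeast; buffer or medium: CSMM-D restrictive synthetic medium containing dextrose (glucose); compound: 10 µM single dose, DMSO 0.25%; timing: 48 h compound exposure at 30 °C after 4 h preincubation; signal: turbidity as optical density at 615 nm; benchmarks: positive control amphotericin B 10 µg/mL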
Yeast life ext = compounds extending yeast replicative lifespan, primary screen, S. cerevisiae, OD615 | S. cerevisiae growth with nicotinamide; deaD strain in restrictive glucose medium | 130,000 tested, 0.68% active | inhibition of the nicotinamide effect, % at 10 µM;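 active = inhibition above a set limit, placed 3 SD over the median of all compounds, cut at about 26% in these data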
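assay system = DeaD-strain S. cerevisiae | buffer or medium = restrictive glucose medium | reagent = 1.5 mM nicotinamide | compound = 10 µM single point, 0.25% DMSO | incubation = 48 h compound exposure at 30 °C, humidified | signal = OD615 measurement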
SDO1 rescue DR = SDO1-depleted yeast growth rescue, concentration-response, diseases of bone marrow failure, JHY4D, OD600; OD recovery (test concentration not listed); AID 949, 2007; S. cerevisiae JHY4D (SDO1-depleted) growth rescue, 30 h; stronger effect = higher value; efflux-deficient strain, SNQ2 and PDR5 mutated; 440 tested, 44% active; shares compounds with sdo1 growth;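 active = yeast growth recovered at 30 hours, either rising with dose fitted slope above 0.001 or with average optical density gain above 0.07, some results past the limit were not filed as active; inactive = growth falling with dose or no effect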
Of the large screens only hits and unclear results are named; the others gave an inactive call (follow-up assays come after a bar, where shown). In the library only some 3% were active in any assay of this set; here they are far more common.

COc1cccc(CC2CC(=O)N(CCc3ccc4c(c3)OCO4)C2=O)c1 (stereo not drawn)	sdo1 growth 5.3 | SDO1 rescue DR 0.088
S=c1sc2c(N3CCOCC3)ncnc2n1-c1ccccc1	sdo1 growth 7.6 (no result: sEH inhibitor, sEH activator) | SDO1 rescue DR inactive
O=C(CSc1nnc(CNc2cccc(Cl)c2)o1)OC1CCCCC1	sdo1 growth 12 | SDO1 rescue DR 0.09
CC(C)C(C(=O)Nc1nccs1)c1ccccc1 (stereo not drawn)	none
COc1ccc(CCNC(=O)C2CCN(Cc3nc(-c4ccccc4C)oc3C)CC2)cc1OC	none
N/C(Cc1ccc(Cl)cc1Cl)=N\OC(=O)Cc1cccs1	none (no result: sEH inhibitor, sEH activator)
COc1cccc2c1OCC/C2=N\NC(=O)COc1ccc(C)cc1	none (no result: sEH inhibitor, sEH activator) | SDO1 rescue DR inactive
COC(=O)C1(C(=O)OC)NOC2C(=O)N(c3ccccc3)C(=O)C21 (stereo not drawn)	sdo1 growth 7.8 | SDO1 rescue DR 0.092
Cc1cc(NC(=O)c2cccs2)n(-c2ccccc2)n1	sdo1 growth 3.5 | SDO1 rescue DR 0.083
FC(F)(F)c1cc(-c2ccco2)nc(NCCc2ccccc2)n1	none
CCOC(=O)CCC(=O)N1CCOCCOCCN(C(=O)CCC(=O)OCC)CCOCCOCC1	none
CC(C)(C)NC(=O)NC(=O)COc1ccccn1	sdo1 growth 3.2 | SDO1 rescue DR inactive
Cc1cc(-c2ccccc2)n(-c2ccc(C(=O)N3CCN(c4ncccn4)CC3)cc2)n1	none
COc1cccc(NC(=O)CCC(=O)Nc2cccc(OC)c2)c1	none (no result: sEH inhibitor, sEH activator)
CCOC(=O)C1CCCN(C(=O)Nc2cccc(Cl)c2)C1 (stereo not drawn)	none | SDO1 rescue DR inactive

From PubChem BioAssay
